ChEMBL document CHEMBL4190216, “Asymmetric 1,5-diarylpenta-1,4-dien-3-ones: Antiproliferative activity in prostate epithelial cell models and pharmacokinetic studies” (Eur J Med Chem, 2017)

What was measured:
PWR-1E [1] = experiment: Antiproliferative activity against human PWR-1E cells expressing androgen receptor and PSA assessed as decrease in cell viability after 3 days by WST assay; assay type: functional, cell-based; conditions: 72 h
Outline: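 Non-malignant prostate epithelial PWR-1E (adenovirus 12/SV40-immortalized) was seeded at 5,000 per well. Cells were exposed for 3 days at 37 °C in a CO2 incubator to at least five concentrations, with DMSO as vehicle control. WST-1 reagent was then added for 3 h at 37 °C and absorbance read at 430 nm. IC50 came from linear inhibition, as the mean of triplicate determinations.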

LNCaP = experiment: Antiproliferative activity against human LNCAP cells assessed as decrease in cell viability after 3 days by WST assay; assay type: functional, cell-based; conditions: 72 h
Outline: (§1)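 Cells were seeded at 3,200 per well. PC-3 and LNCaP were grown in RPMI-1640 and DU-145 in EMEM, each with 10% FBS and 1% penicillin/streptomycin, at 37 °C and 5% CO2. Cells were exposed for 3 days to at least five concentrations, with DMSO as vehicle control. WST-1 reagent was then added for 3 h at 37 °C and absorbance read at 430 nm. IC50 came from linear inhibition, averaged over triplicates.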

Rattus norvegicus = experiment: Acute toxicity in Sprague-Dawley rat assessed as mortality at 10 mg/kg administered via oral gavage after 72 hrs; assay type: organism-based; conditions: in vivo
Outline: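 Male Sprague-Dawley rats (250–300 g, n = 4) each received a single 10 mg/kg oral gavage dose. The vehicle was 5% DMSO, 40% polyethylene glycol 400 and 55% saline. Blood was drawn from the lateral tail vein at 1, 3, 6 and 24 h for plasma drug levels. Toxicity was scored as observed deaths after dosing.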

[2] = Plasma concentration in Sprague-Dawley rat at 10 mg/kg administered via oral gavage measured at 1 hr by HPLC-MS/MS analysis; assay type: ADME, organism-based
[3] = Tmax in Sprague-Dawley rat at 10 mg/kg administered via oral gavage by HPLC-MS/MS analysis; assay type: ADME, organism-based; conditions: in vivo
[4] = Plasma concentration in Sprague-Dawley rat at 10 mg/kg administered via oral gavage measured at 6 hrs by HPLC-MS/MS analysis; assay type: ADME, organism-based
PWR-1E [5] = experiment: Potency index, ratio of curcumin IC50 to test compound IC50 for human PWR-1E cells expressing androgen receptor and PSA; assay type: functional
PC-3 [6] = experiment: Antiproliferative activity against human PC3 cells assessed as decrease in cell viability after 3 days by WST assay; assay type: functional, cell-based; conditions: PC-3, 72 h; outline: as §1
[7] = Antiproliferative activity against human LNCaP95 cells expressing androgen receptor splice variants assessed as decrease in cell viability after 5 days by trypan blue exclusion assay; assay type: functional, cell-based; conditions: LNCaP-95, 120 h
DU-145 [8] = experiment: Potency index, ratio of curcumin IC50 to test compound IC50 for human DU145 cells; assay type: functional
[9] = Cmax in Sprague-Dawley rat at 10 mg/kg administered via oral gavage by HPLC-MS/MS analysis; assay type: ADME, organism-based; parameters: dose 10 mg/kg, route oral; conditions: in vivo
[10] = Plasma concentration in Sprague-Dawley rat at 10 mg/kg administered via oral gavage measured at 3 hrs by HPLC-MS/MS analysis; assay type: ADME, organism-based
PC-3 [11] = experiment: Potency index, ratio of curcumin IC50 to test compound IC50 for human PC3 cells; assay type: functional
VCaP = experiment: Antiproliferative activity against human VCaP cells expressing androgen receptor splice variants assessed as decrease in cell viability after 5 days by trypan blue exclusion assay; assay type: functional, cell-based; conditions: 120 h
CWR22R = experiment: Antiproliferative activity against human 22Rv1 cells expressing androgen receptor splice variants assessed as decrease in cell viability after 5 days by trypan blue exclusion assay; assay type: functional, cell-based; conditions: 22Rv1, 120 h
[12] = AUC in Sprague-Dawley rat at 10 mg/kg administered via oral gavage by HPLC-MS/MS analysis; assay type: ADME, organism-based; conditions: in vivo
[13] = Plasma concentration in Sprague-Dawley rat at 10 mg/kg administered via oral gavage measured after 1 day by HPLC-MS/MS analysis; assay type: ADME, organism-based
DU-145 [14] = experiment: Antiproliferative activity against human DU145 cells assessed as decrease in cell viability after 3 days by WST assay; assay type: functional, cell-based; conditions: DU-145, 72 h; outline: as §1

CC(C)n1c(/C=C/C(=O)/C=C/c2ccccn2)nc2ccccc21
IC50 (PWR-1E [1]): 10 nM
IC50 (LNCaP): 30 nM
Activity (Rattus norvegicus): Toxic
concentration at 1 h [2]: 823 ng/mL
Tmax [3]: 3 h
concentration at 6 h [4]: 456 ng/mL
Ratio IC50 (PWR-1E [5]): 885
IC50 (PC-3 [6]): 40 nM
IC50 [7]: 260 nM
Ratio IC50 (DU-145 [8]): 219
Cmax [9]: 13.5 µM
concentration at 3 h [10]: 4260 ng/mL
Ratio IC50 (PC-3 [11]): 636
IC50 (VCaP): 640 nM
IC50 (CWR22R): 450 nM
AUC [12]: 17600 ng·h/mL
concentration at 24 h [13]: 103 ng/mL
IC50 (DU-145 [14]): 120 nM
